Data set [1] concerns Mus musculus. In words: Anticonvulsant activity in albino CF1 mouse assessed as inhibition of pentylenetetrazole-induced seizures in half or more of mouse at 300 mg/kg, ip after 0.5 hrs by scPTZ test. Details: dose 300 mg/kg. It is filed as functional, organism-based. A digest of the protocol: (§1)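 Male CF-1 albino mice (18-25 g), groups of 4. Compound suspended in 0.5% methyl cellulose-water or PEG, given i.p. at 30, 100 and 300 mg/kg. Seizures induced by maximal electroshock (MES) or subcutaneous pentylenetetrazole (scPTZ), tested 0.5 and 4 h after dosing.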

Data set [2] has as its system Mus musculus. In words: Neurotoxicity in albino CF1 mouse assessed as motor impairment at 300 mg/kg, ip after 4 hrs by rotarod test. It is filed as toxicity, organism-based. Details: dose 300 mg/kg, route intraperitoneal. The following applies: in vivo. A digest of the protocol: (§2)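 Motor impairment was tested on a rotorod in mice trained to stay on a rod of 3.2 cm diameter turning at 10 rev/min. Compound given i.p. at 30, 100 or 300 mg/kg, groups of 4, read at 0.5 and 4 h. Neurotoxicity was scored as failure to keep balance for at least 1 min in each of three trials. Value is the minimum dose affecting half or more of the animals.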
In general terms: In the rotarod test animals must keep their balance on a rotating rod.

Data set [3] has as its system Mus musculus. Nature of the data set: Neurotoxicity in ip dosed albino CF1 mouse assessed as minimum drug concentration required for motor impairment in half or more of mouse after 0.5 hrs by rotarod test. It counts as toxicity, organism-based. The settings on record: in vivo. A digest of the protocol: as §2
Data set [4] deals with Mus musculus. Nature of the data set: Anticonvulsant activity in ip dosed albino CF1 mouse assessed as minimum drug concentration required for inhibition of maximal electroshock-induced seizure in half or more of mouse after 0.5 hrs by MES test. It counts as functional. A digest of the protocol:
as §1

The test system of data set [5] is Mus musculus. Nature of the data set: Anticonvulsant activity in ip dosed albino CF1 mouse assessed as minimum drug concentration required for inhibition of maximal electroshock-induced seizure in half or more of mouse after 4 hrs by MES test. It is filed as functional. A digest of the protocol: as §1
A general note: Protection in the maximal electroshock model is a classic sign of anticonvulsant action.

Data set [6] deals with Mus musculus. Nature of the data set: Anticonvulsant activity in albino CF1 mouse assessed as inhibition of pentylenetetrazole-induced seizures in half or more of mouse at 300 mg/kg, ip after 4 hrs by scPTZ test. It is filed as functional, organism-based. Details: dose 300 mg/kg. A digest of the protocol:
as §1

The subject of data set [7] is Mus musculus. In words: Anticonvulsant activity in albino CF1 mouse assessed as minimum inhibition of maximal electroshock-induced seizure in half or more of mouse at 300 mg/kg, ip after 4 hrs by MES test. It is filed as functional, organism-based. On the set-up: dose 300 mg/kg. The procedure, abridged:
as §1

For data set [8], the system named is Mus musculus. Nature of the data set: Neurotoxicity in ip dosed albino CF1 mouse assessed as minimum drug concentration required for motor impairment in half or more of mouse after 4 hrs by rotarod test. It counts as toxicity, organism-based. The following applies: in vivo. The procedure, abridged:
as §2

In data set [9] the test system is Mus musculus. In words: Neurotoxicity in albino CF1 mouse assessed as motor impairment at 300 mg/kg, ip after 0.5 hrs by rotarod test. It counts as toxicity, organism-based. On the set-up: dose 300 mg/kg, route intraperitoneal. The following applies: in vivo. The procedure, abridged: as §2
The test system of data set [10] is Mus musculus. Nature of the data set: Anticonvulsant activity in ip dosed albino CF1 mouse assessed as minimum drug concentration required for inhibition of pentylenetetrazole-induced seizures in half or more of mouse after 0.5 hrs by scPTZ test. It is filed as functional. The procedure, abridged: as §1
The test system of the next data set is Rattus norvegicus. Nature of the data set: Sedative-hypnotic activity in phenobarbitone-activated albino Sprague-Dawley rat assessed as increase in sleeping time at 100 mg/kg pretreated for 30 mins before phenobarbitone sodium challenge relative to control. It is filed as functional. The procedure, abridged: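 Compound dissolved in PEG and given at 100 mg/kg to groups of six animals. Phenobarbitone sodium was injected 30 min later. Sleep duration was recorded in minutes (mean ± SEM) and expressed as % increase over a phenobarbitone-only control.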

Data set [11] has as its system Mus musculus. Nature of the data set: Anticonvulsant activity in albino CF1 mouse assessed as minimum inhibition of maximal electroshock-induced seizure in half or more of mouse at 300 mg/kg, ip after 0.5 hrs by MES test. It counts as functional, organism-based. Details: dose 300 mg/kg. A digest of the protocol:
as §1

Active and inactive are the calls of the source. The rule behind the calls is not given here.

For the compound `Fc1ccc(Nc2nsc(Nc3ccc(F)cc3)n2)cc1`, the outcome in the data set with Mus musculus [1] and with Mus musculus [6] was inactive. Besides, the Activity entry in the data set with Mus musculus [2] is “Non-toxic”; with Mus musculus [3], 100 mg/kg; in the data set on Mus musculus [4], 100 mg/kg; in the data set with Mus musculus [5] it was 300 mg/kg.

Turning to `O=c1snc(Nc2ccncc2)n1-c1ccncc1`, the outcome in the data set with Mus musculus [1], in the data set with Mus musculus [7] and in the data set on Mus musculus [6] was inactive. Further, the Activity entry in the data set with Mus musculus [2] was “Non-toxic”; in the data set on Mus musculus [3], 100 mg/kg; in the data set on Mus musculus [4], 300 mg/kg.

With `O=C1NC(=O)C(c2ccccc2)(c2ccccc2)N1` [PHENYTOIN], the result with Mus musculus [1] and with Mus musculus [6] was inactive. Also, the Activity in the data set on Mus musculus [8] was found to be 100 mg/kg; with Mus musculus [3], 100 mg/kg; in the data set on Mus musculus [4], 30 mg/kg; in the data set on Mus musculus [5] it was 100 mg/kg.

For `O=c1snc(Nc2ccccn2)n1-c1ccccn1`, the result in the data set on Mus musculus [1], with Mus musculus [7] and in the data set on Mus musculus [6] was inactive. For the same compound, the Activity result is “Non-toxic” in the data set on Mus musculus [2], 100 mg/kg with Mus musculus [3] and 300 mg/kg in the data set on Mus musculus [4].

On to `O=c1snc(Nc2ncccn2)n1-c1ncccn1`, for which the outcome in the data set on Mus musculus [1], in the data set on Mus musculus [7] and in the data set on Mus musculus [6] was inactive. The Activity entry in the data set with Mus musculus [2] was “Non-toxic”; in the data set on Mus musculus [9], “Non-toxic”; in the data set on Mus musculus [4], 300 mg/kg.

For the compound `c1cncc(Nc2nsc(Nc3cccnc3)n2)c1`, the result in the data set with Mus musculus [1], in the data set on Mus musculus [7] and in the data set with Mus musculus [6] was inactive. Further, the figures for the Activity result in the data set on Mus musculus [2], in the data set with Mus musculus [3] and with Mus musculus [4] were “Non-toxic”, 100 mg/kg and 300 mg/kg, respectively.

Regarding `c1ccc(Nc2nsc(Nc3ccccn3)n2)nc1`, the outcome with Mus musculus [1], in the data set with Mus musculus [7] and in the data set on Mus musculus [6] was inactive. Also, the Activity entry with Mus musculus [2] is “Non-toxic”; in the data set on Mus musculus [3] it was 100 mg/kg; in the data set on Mus musculus [4], 300 mg/kg.

`NC(=O)N1c2ccccc2C=Cc2ccccc21` [CARBAMAZEPINE]: the Activity with Mus musculus [10] was found to be 100 mg/kg; in the data set on Mus musculus [8], 300 mg/kg; in the data set with Mus musculus [3] it was 100 mg/kg; in the data set with Mus musculus [4], 30 mg/kg. Besides, the outcome in the data set on Mus musculus [7] and in the data set with Mus musculus [6] was inactive.

Take `O=c1snc(Nc2ccc(F)cc2)n1-c1ccc(F)cc1`: the result in the data set on Mus musculus [1], in the data set with Mus musculus [7] and with Mus musculus [6] was inactive. Also, the Activity was 17.7% in the data set on Rattus norvegicus, “Non-toxic” in the data set on Mus musculus [2], 300 mg/kg with Mus musculus [3] and 100 mg/kg in the data set with Mus musculus [4].

Consider `c1cc(Nc2nsc(Nc3ccncc3)n2)ccn1`, for which the result in the data set on Mus musculus [1], in the data set with Mus musculus [7] and in the data set with Mus musculus [6] was inactive. Also, the Activity result is “Non-toxic” in the data set on Mus musculus [2], 100 mg/kg with Mus musculus [3] and 300 mg/kg in the data set with Mus musculus [4].

Consider `O=c1snc(Nc2cccc3ccccc23)n1-c1cccc2ccccc12`, for which the result in the data set with Mus musculus [1] and in the data set with Mus musculus [6] was inactive. The Activity is 16.4% in the data set on Rattus norvegicus; “Non-toxic” with Mus musculus [2]; 300 mg/kg with Mus musculus [3]; 100 mg/kg in the data set with Mus musculus [4]; 300 mg/kg with Mus musculus [5].

With `CCOc1ccc(Nc2nsc(Nc3ccc(OCC)cc3)n2)cc1`, the result in the data set with Mus musculus [1] and in the data set with Mus musculus [6] was inactive. The Activity with Rattus norvegicus was determined as 36.7%; in the data set with Mus musculus [8] it was 300 mg/kg; in the data set with Mus musculus [3] it was 300 mg/kg; with Mus musculus [4], 100 mg/kg; with Mus musculus [5], 300 mg/kg.

In the case of `c1cnc(Nc2nsc(Nc3ncccn3)n2)nc1`, the outcome with Mus musculus [1], in the data set on Mus musculus [11], in the data set on Mus musculus [7] and with Mus musculus [6] was inactive. For the same compound, the Activity with Rattus norvegicus is 59.5%; in the data set on Mus musculus [2] it was “Non-toxic”; in the data set on Mus musculus [3], 300 mg/kg.

For the compound `O=c1snc(Nc2cccnc2)n1-c1cccnc1`, the result in the data set with Mus musculus [1], in the data set with Mus musculus [7] and in the data set on Mus musculus [6] was inactive. For the same compound, the Activity result in the data set with Mus musculus [2] was “Non-toxic”; with Mus musculus [3], 100 mg/kg; in the data set on Mus musculus [4], 300 mg/kg.

As to `c1ccc2c(Nc3nsc(Nc4cccc5ccccc45)n3)cccc2c1`, the result in the data set on Mus musculus [1] and in the data set on Mus musculus [6] was inactive. The Activity with Rattus norvegicus is 22.7%; in the data set with Mus musculus [2], “Non-toxic”; in the data set on Mus musculus [3] it was 300 mg/kg; in the data set on Mus musculus [4], 100 mg/kg; in the data set on Mus musculus [5] it was 300 mg/kg.

With `CCOc1ccc(Nc2nsc(=O)n2-c2ccc(OCC)cc2)cc1`, the Activity came to 300 mg/kg in the data set on Mus musculus [10]; 67.1% with Rattus norvegicus; 300 mg/kg with Mus musculus [8]; 300 mg/kg with Mus musculus [3]; 100 mg/kg with Mus musculus [4]; 300 mg/kg with Mus musculus [5]. The outcome in the data set with Mus musculus [6] was inactive.

Values taken from ChEMBL document CHEMBL1138557, “Synthesis and anticonvulsant activity of some substituted 1,2,4-thiadiazoles” (Eur J Med Chem, 2009).
